In series [1] the target is T1, hOATP1B3 (Homo sapiens, UniProt Q9NPD5).
T1 sequence (Q9NPD5 1-702): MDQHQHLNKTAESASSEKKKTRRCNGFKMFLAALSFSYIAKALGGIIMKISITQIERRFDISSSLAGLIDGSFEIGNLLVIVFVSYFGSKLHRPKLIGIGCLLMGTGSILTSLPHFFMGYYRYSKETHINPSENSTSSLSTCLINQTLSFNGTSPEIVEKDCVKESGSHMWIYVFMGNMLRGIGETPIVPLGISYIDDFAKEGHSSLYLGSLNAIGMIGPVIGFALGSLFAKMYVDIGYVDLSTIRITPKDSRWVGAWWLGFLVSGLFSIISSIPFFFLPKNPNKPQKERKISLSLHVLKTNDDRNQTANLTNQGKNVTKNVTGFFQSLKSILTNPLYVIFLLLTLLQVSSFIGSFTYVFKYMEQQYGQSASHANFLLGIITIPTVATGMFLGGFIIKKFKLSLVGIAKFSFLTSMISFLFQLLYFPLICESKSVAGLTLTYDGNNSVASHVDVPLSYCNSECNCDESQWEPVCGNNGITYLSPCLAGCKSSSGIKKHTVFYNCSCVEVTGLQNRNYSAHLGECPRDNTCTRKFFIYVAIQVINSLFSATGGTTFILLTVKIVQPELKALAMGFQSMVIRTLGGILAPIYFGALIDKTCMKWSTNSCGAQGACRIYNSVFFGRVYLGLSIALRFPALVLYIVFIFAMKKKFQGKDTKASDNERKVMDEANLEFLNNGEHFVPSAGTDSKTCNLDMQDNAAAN
Kind of series: Cellular uptake and kinetics in HEK293-hOATP1B3 vs Mock cells. It is filed as in vitro ADME. The conditions noted are these: 100 μmol/L, substrate if >2-fold of wild type. In a few lines: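 Transfected cells and matching Mock cells were seeded at 2 × 10⁵ cells/mL and grown 2 days. After a DPBS (pH 7.4) wash and 10 min preincubation at 37 °C, cells took up 100 μmol/L test compound for 2–5 min at 37 °C. Uptake was stopped with three ice-cold DPBS washes, followed by methanol extraction and HPLC–MS. Values were normalised to BCA protein and compared with Mock.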

For series [2], the target named is T2, hOAT1 (Homo sapiens, UniProt Q4U2R8).
T2 sequence (Q4U2R8 1-563): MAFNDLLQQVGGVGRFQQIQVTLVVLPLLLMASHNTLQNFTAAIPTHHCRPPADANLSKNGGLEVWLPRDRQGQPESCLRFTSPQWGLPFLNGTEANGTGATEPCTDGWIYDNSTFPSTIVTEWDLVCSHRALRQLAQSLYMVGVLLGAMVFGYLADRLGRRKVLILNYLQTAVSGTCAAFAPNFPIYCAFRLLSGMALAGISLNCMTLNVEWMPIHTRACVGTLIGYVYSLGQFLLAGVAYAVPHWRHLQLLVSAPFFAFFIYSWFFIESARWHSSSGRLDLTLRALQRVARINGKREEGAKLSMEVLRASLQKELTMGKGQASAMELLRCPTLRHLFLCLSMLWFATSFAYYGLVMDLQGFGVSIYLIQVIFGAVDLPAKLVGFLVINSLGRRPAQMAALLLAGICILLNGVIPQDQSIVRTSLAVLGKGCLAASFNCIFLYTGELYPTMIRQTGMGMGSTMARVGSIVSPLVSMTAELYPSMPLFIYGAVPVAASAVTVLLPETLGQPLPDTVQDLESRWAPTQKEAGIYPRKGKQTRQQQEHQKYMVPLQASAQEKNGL
In words: Inhibition of 14C-PAH uptake in MDCK-hOAT1 cells. It is filed as in vitro ADME. The settings on record: for inhibition of the activity of hOAT1: 100 μmol/L IPT, ISP, 100 μg/mL AD extract, substrate 14C-PAH. In a few lines: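 Test compounds were made as DMSO stocks (20 mmol/L, or 10 mg/mL for extract) and diluted in PBS to a final DMSO below 0.5%. Cells were exposed at 37 °C to probe plus or minus test compound. The probe was 5 μmol/L ¹⁴C-PAH for 5 min (hOAT1) or 50 nmol/L ³H-estrone sulfate for 2 min (hOAT3, hOATP2B1). Screens used 100 μmol/L (extract 100 mg/L); IC50 came from varied concentrations. Cells were then given three cold DPBS washes, lysed in 0.1 mol/L NaOH and read by scintillation counting. Data are mean ± SD, n = 3.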

Series [3] concerns the target T1, hOATP1B3. In words: Inhibition of 3H-ES uptake in HEK293-hOATP1B3 cells. It is filed as in vitro ADME. The conditions noted are these: 100 μmol/L IPT, ISP; 100 μg/mL AD extract; substrate 3H-ES. In a few lines:
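HEK293 cells stably overexpressing the human transporter, grown in DMEM with 10% FBS and penicillin/streptomycin at 5% CO₂, then seeded in 24-well plates and used at confluence. Cells incubated at 37 °C for 2 min with 50 nmol/L ³H-estrone sulfate, with or without test compound or extract; final DMSO below 0.5%. Stopped by three cold DPBS washes, lysed in 0.1 mol/L NaOH, and counted by liquid scintillation (DPM).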

Series [4] relates to mice liver slices. Kind of series: In vitro uptake of TDE in mice liver slices. It is filed as in vitro ADME, Kunming mice. The settings on record: mice liver slices, TDE 10 μmol/L. In a few lines:
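Kunming mice (20–25 g, fasted 12 h) were anaesthetised with urethane, and kidney or liver was decapsulated into ice-cold oxygenated buffer at pH 7.5. Slices of about 30 mg were preincubated 5 min under carbogen at 4 or 37 °C. They were then incubated with 10 μmol/L test compound for 5, 10 or 30 min, with or without reference OAT1/OAT3 or OATP inhibitors or co-ingredients. Slices were then washed, blotted, weighed and homogenised, then extracted with methanol and an internal standard for HPLC–MS.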

The subject of series [5] is mOatp1a1. Kind of series: qRT-PCR of mOatp1a1 mRNA in liver of treated mice. It is filed as in vivo. The settings on record: mice given 20 mg/kg TDE with 20 mg/kg IPT, ISP or 200 mg/kg AD extract, 4 h. For orientation: In qPCR the cycle at which signal appears reflects the starting amount.

As a reminder, the IC50 is the concentration that inhibits the measured activity by half. Consider `CC(C)=CCOc1c2occc2cc2ccc(=O)oc12` [IPT, imperatorin], for which, in series [1], the “accumulation in HEK293-hOATP1B3 vs HEK293 wild type” value is “no significant differences”. Besides, in series [2], it took 31.7 µM to reach half-maximal inhibition (IC50) and the “inhibition of the activity of hOAT1” value was “significantly inhibited”. Moreover, the “inhibition to hOATP1B3” value in series [3] was “weak or no inhibition”. The “effect on the uptake of TDE in liver slices” value in series [4] is given as “significant inhibition”. Also, in series [5], the “mRNA level of mOatp1a1 decreased to, compared to TDE alone” value was 22%.

Turning to `CC(C)=CCOc1c2ccoc2cc2oc(=O)ccc12` [ISP, isoimperatorin], in series [1], the “accumulation in HEK293-hOATP1B3 vs HEK293 wild type” value was “no significant differences”. Besides, in series [2], half-maximal inhibition (IC50) required 26.8 µM and the “inhibition of the activity of hOAT1” value was “significantly inhibited”. Besides, the “inhibition to hOATP1B3” value in series [3] was “weak or no inhibition”. Further, in series [4], the “effect on the uptake of TDE in liver slices” value was “significant inhibition”. The “mRNA level of mOatp1a1 decreased to, compared to TDE alone” value in series [5] was determined as 37%.

These data come from publication PMC7564327 (Acta Pharmaceutica Sinica. B, 2020).
